Test results as given in ChEMBL document CHEMBL4138078, “Structure-based virtual screening and optimization of modulators targeting Hsp90-Cdc37 interaction” (Eur J Med Chem, 2017).
Active and inactive are the calls of the source. The rule behind the calls is not given here.

Assays:
Homo sapiens [1] = organism: Homo sapiens; assay: Inhibition of full length His-tagged HSP90/GST-tagged Cdc37 (unknown origin) interaction at 100 uM after 1 hr by HTRF assay relative to control
Summary of the method: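 HTRF assay using His-tagged full-length Hsp90 and GST-tagged Cdc37 M, each 250 nM final, in PBS with an extra 400 mM KF, pH 7.4. Compound incubated 1 h at 37 °C. Anti-GST-Cryptate and anti-6His-XL665 then added, 0.5 h at 37 °C. Ex 320 nm; ratio = (665/620 nm) × 10000. No-compound negative control and reagent-only blank.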

A549 = assay: Antiproliferative activity against human A549 cells after 72 hrs by MTT assay; format: functional, cell-based; settings: A549, 72 h
Summary of the method: (§1)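 Cells seeded at 10000/well and left 24 h, then exposed to compounds in DMSO (200 μM down to 0.823 μM, three-fold steps) for 72 h at 37 °C. Viability was read by MTT (5 mg/mL in PBS) with formazan dissolved in DMSO, OD at 490 nm. IC50 was taken from parallel experiments as mean ± SD. Media: MCF-7 in MEM, SKBR-3 in RPMI-1640, A549 in F12K, each with 10% FCS.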

MCF7 = assay: Antiproliferative activity against human MCF7 cells after 72 hrs by MTT assay; format: functional, cell-based; settings: MCF7, 72 h; summary of the method: as §1
[2] = Inhibition of full length His-tagged HSP90/GST-tagged Cdc37 (unknown origin) interaction after 1 hr by HTRF assay; parameters: species or system Homo sapiens
Summary of the method: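 Final 250 nM each of His-Hsp90 (full length) and GST-Cdc37 M in PBS with extra 400 mM KF, pH 7.4. Compound added (300 μM to 1.23 μM, three-fold steps), 1 h at 37 °C. Anti-GST-cryptate and anti-6His-XL665 added, 0.5 h at 37 °C. TR-FRET read at ex 320 nm, em 665/620 nm, ratio ×10000. No-compound and reagent-only controls included.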

SK-BR-3 = assay: Antiproliferative activity against human SKBR3 cells after 72 hrs by MTT assay; format: functional, cell-based; settings: SK-BR-3, 72 h; summary of the method: as §1
Heat shock protein HSP90 [3] = target: T1, Heat shock protein HSP90 (Homo sapiens, UniProt P07900+P08238); assay: Binding affinity to N-terminal GST-tagged HSP90 (unknown origin) expressed in Escherichia coli by biolayer interferometry analysis
Homo sapiens [4] = organism: Homo sapiens; assay: Inhibition of N-terminal GST-tagged HSP90/Cdc37 (unknown origin) interaction expressed in Escherichia coli preincubated with Cdc37 for 1 hr followed by addition to HSP90 by GST-pull down assay
Summary of the method: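 Pull-down with 10 μg GST-Hsp90 N-terminal domain immobilised as bait on glutathione resin spin columns. Compound incubated with Cdc37 for 1 h at 37 °C, then added to the columns. Loading buffer 25 mM Tris, 0.15 M NaCl, pH 7.2; elution with extra 10 mM reduced glutathione; spins 1 min at 1,000 × g, 4 °C. Eluate analysed by SDS-PAGE and anti-GST/anti-His western blot.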

Heat shock protein HSP90 [5] = target: T1, Heat shock protein HSP90; assay: Inhibition of GA-FITC binding to N-terminal GST-tagged HSP90 (unknown origin) expressed in Escherichia coli at 100 uM after 30 mins fluorescence polarization assay relative to control
Heat shock protein HSP90 [6] = target: T1, Heat shock protein HSP90; assay: Inhibition of N-terminal GST-tagged HSP90 ATPase activity (unknown origin) expressed in Escherichia coli at 100 uM after 1 hr in presence of ATP by spectrophotometric assay relative to control
Summary of the method: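 ADP Hunter Plus ADP-detection kit. Compound at 100 μM final in 15 mM HEPES, 20 mM NaCl, 1 mM EDTA, 10 mM MgCl2, 0.02% Tween20, pH 7.4. Mixed in equal volumes with Hsp90 (5 μM) and ATP (100 μM), 1 h at 37 °C. Detection reagents A and B added, 30 min at room temperature; ex 540/em 620 nm. Protein-free background; no-ligand wells set as 100% activity.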

Homo sapiens [7] = organism: Homo sapiens; assay: Inhibition of full length His-tagged HSP90/GST-tagged Cdc37 (unknown origin) interaction at 10 uM after 1 hr by HTRF assay relative to control

SMILES | inhibition (Homo sapiens [1]) | also measured
Cc1cc(NS(=O)(=O)c2ccc(NC(=O)CCCCC(=O)Nc3ccc(S(=O)(=O)Nc4cc(C)on4)cc3)cc2)no1 | 20.7% | –
O=C1NCCCC[C@H]1N[C@@H]1CC(=O)N(c2ccc(N3C(=O)C[C@@H](N[C@@H]4CCCCNC4=O)C3=O)cc2)C1=O | < 10% | –
NC(=O)COc1ccc(/C=N/NC(=O)[C@H]2CCCN2S(=O)(=O)c2ccc(Cl)cc2)cc1 | < 10% | –
COc1ccccc1N(CC(=O)N/N=C/c1ccc(OCC(=O)Nc2ccccc2Cl)cc1)S(=O)(=O)c1ccc(C)cc1 | 13.6% | –
CCOC(=O)c1c(C)n(Cc2ccccc2)c2ccc(OC[C@H](O)CN3CCN(CCO)CC3)cc12 | < 10% | –
Cc1cc(NS(=O)(=O)c2ccc(NC(=O)CC(=O)Nc3ccc(S(=O)(=O)Nc4cc(C)on4)cc3)cc2)no1 | 65.6 to 66% | –
COc1cccc(C(c2c(N)nc(SCC(N)=O)[nH]c2=O)c2c(N)nc(SCC(N)=O)[nH]c2=O)c1 | 14.3% | –
Cc1ccnc(NS(=O)(=O)c2ccc(NC(=O)c3cccc(C(=O)Nc4ccc(S(=O)(=O)Nc5nccc(C)n5)cc4)c3)cc2)n1 | < 10% | –
O[C@H](COc1ccc(OC[C@H](O)CN2CCN(c3cccc(Cl)c3)CC2)cc1)CN1CCN(c2cccc(Cl)c2)CC1 | 47.6% | IC50 (A549): > 100 µM; IC50 (MCF7): 89.2 µM; IC50 [2]: 128 µM; IC50 (SK-BR-3): > 100 µM
Cc1cc(NS(=O)(=O)c2ccc(NC(=O)CCCC(=O)Nc3ccc(S(=O)(=O)Nc4cc(C)on4)cc3)cc2)no1 | 59.3% | Kd (Heat shock protein HSP90 [3]): 80.4 µM; IC50 (A549): 75.3 µM; inhibition (Homo sapiens [4]): Dose-dependent effect; inhibition (Heat shock protein HSP90 [5]): inactive; IC50 (MCF7): 66.9 µM; IC50 [2]: 76.9 to 77 µM; inhibition (Heat shock protein HSP90 [6]): < 10%; IC50 (SK-BR-3): 59.4 µM
COc1ccc(-c2c(C)oc3cc(OCCN4CCN(CCO)CC4)ccc3c2=O)cc1OC | < 10% | –
Cc1noc(NS(=O)(=O)c2ccc(NC(=O)CC(=O)Nc3ccc(S(=O)(=O)Nc4onc(C)c4C)cc3)cc2)c1C | < 10% | –
O=C(CCC(=O)Nc1ccc(S(=O)(=O)Nc2ccccc2)cc1)Nc1ccc(S(=O)(=O)Nc2ccccc2)cc1 | 49.6% | –
Cc1cc(NS(=O)(=O)c2ccc(NC(=O)CCC(=O)Nc3ccc(S(=O)(=O)Nc4cc(C)on4)cc3)cc2)no1 | 69.8 to 70% | –
COc1ccc(CCNc2cc(N3CCN(CCO)CC3)ccc2[N+](=O)[O-])cc1OC | 30.7% | IC50 (A549): > 100 µM; IC50 (MCF7): > 100 µM; IC50 [2]: 296 µM; IC50 (SK-BR-3): 84.6 µM
COc1ccc(NS(=O)(=O)c2ccc(NC(=O)CCC(=O)Nc3ccc(S(=O)(=O)Nc4ccc(OC)nn4)cc3)cc2)nn1 | < 10% | –
COc1ccc(C(=O)Nc2ccccc2C(=O)NCCCCO)cc1OC | 19.3% | –
CC/N=C1\S[C@H](CC(=O)Nc2cccc(NC(=O)C[C@@H]3S/C(=N/CC)N(CC)C3=O)c2)C(=O)C1CC (stereo partly drawn) | < 10% | –
CCOc1ccc(C(=O)C2=C(O)C(=O)N(CCOCCO)[C@@H]2c2cccc(OC)c2)cc1 | < 10% | –
COC(=O)c1cc(NCc2cc(Cl)c(OCC(N)=O)c(OC)c2)ccc1N1CCOCC1 | < 10% | –
Cc1noc(NS(=O)(=O)c2ccc(NC(=O)CCC(=O)Nc3ccc(S(=O)(=O)Nc4onc(C)c4C)cc3)cc2)c1C | 48.7% | –
CCOC(=O)C1=C(CSc2nc3c(cc2C#N)CN(C)CC3)OC(N)=C(C#N)C1c1ccncc1 (stereo not drawn) | < 10% | –
COc1ccc([C@H](CC(=O)O)NC(=O)CCc2c(C)c3ccc(O)cc3oc2=O)cc1OC | < 10% | –

SMILES | inhibition (Homo sapiens [1]) | also measured
O=C(CCC(=O)Nc1ccc(S(=O)(=O)Nc2ccccn2)cc1)Nc1ccc(S(=O)(=O)Nc2ccccn2)cc1 | < 10% | –
CC(=O)Nc1ccc(C(=O)OCCOC(=O)C2=C(C)NC(C)=C(C(=O)OCCNC(=O)c3ccccc3O)[C@H]2c2cccc([N+](=O)[O-])c2)cc1 | < 10% | –
NC(=O)C1CCN(C[C@H](O)COc2ccc(OC[C@@H](O)CN3CCC(C(N)=O)CC3)cc2)CC1 | < 10% | –
CS(=O)(=O)N(CC(=O)N/N=C/c1ccc(OCC(=O)Nc2ccc(F)cc2)cc1)c1ccc(Cl)c(Cl)c1 | < 10% | –
C=C1[C@@H](C(=O)Nc2ccc(NS(=O)(=O)c3ccc(C)cc3)cc2)[C@@H]1C(=O)Nc1ccc(NS(=O)(=O)c2ccc(C)cc2)cc1 | < 10% | –
COc1ccc(S(=O)(=O)N(CC(=O)N/N=C/c2ccc(OCC(N)=O)cc2)c2ccccc2)cc1 | < 10% | –
O=C(CC(=O)Nc1ccc(S(=O)(=O)Nc2ccccc2)cc1)Nc1ccc(S(=O)(=O)Nc2ccccc2)cc1 | 30.4% | –
CC.COc1ccc(NC(=O)C2=C(C)Nc3nc(CCCO)nn3[C@H]2c2ccc(OC)c(OC)c2)cc1 | 36.6% | Kd (Heat shock protein HSP90 [3]): > 100 µM; IC50 (A549): > 100 µM; inhibition (Heat shock protein HSP90 [5]): inactive; IC50 (MCF7): > 100 µM; IC50 [2]: 154 µM; inhibition (Heat shock protein HSP90 [6]): 45.7%; IC50 (SK-BR-3): > 100 µM
CO[C@H]1/C=C\C=C(/C)C(=O)NC2=CC(=O)C(NCCN(C)C)=C(C[C@@H](C)C[C@H](OC)[C@H](O)[C@@H](C)/C=C(\C)[C@@H]1OC(N)=O)C2=O (stereo in doubt) | – | inhibition (Homo sapiens [7]): inactive
Cc1ccnc(NS(=O)(=O)c2ccc(NC(=O)CCC(=O)Nc3ccc(S(=O)(=O)Nc4nccc(C)n4)cc3)cc2)n1 | < 10% | –
O=C(CCC(=O)Nc1ccc(S(=O)(=O)Nc2nccs2)cc1)Nc1ccc(S(=O)(=O)Nc2nccs2)cc1 | < 10% | –
Cn1nccc1NS(=O)(=O)c1ccc(NC(=O)CC(=O)Nc2ccc(S(=O)(=O)Nc3ccnn3C)cc2)cc1 | 50.9% | –
CCCOC(=O)c1ccc(Oc2c(C)oc3c(CN4CCN(CCO)CC4)c(O)ccc3c2=O)cc1 | < 10% | –
CC1=C(C(=O)OCCNC(=O)c2ccc(O)cc2)[C@@H](c2cccc([N+](=O)[O-])c2)C(C(=O)OCCNC(=O)c2ccccc2O)=C(C)N1 | < 10% | –
C[C@H](O)c1ccc(-c2ccc(CNCCCSc3nnnn3-c3ccccc3)o2)cc1 | < 10% | –
COc1cc(/C=C2\SC(=S)N(CCCCCCN3C(=O)/C(=C\c4ccc(O)c(OC)c4)SC3=S)C2=O)ccc1O | 17% | –
CCOc1cc(CNc2ccc(N3CCOCC3)c(C(=O)OC)c2)cc(Cl)c1OCC(N)=O | < 10% | –
CCOC(=O)c1cccc(NC(=O)CSc2nnc(-c3ccc(O)cc3)n2Cc2ccccc2)c1 | 14.1% | –
Cc1cc(NS(=O)(=O)c2ccc(NC(=O)c3ccc(C(=O)Nc4ccc(S(=O)(=O)Nc5cc(C)on5)cc4)cc3)cc2)no1 | inactive | –
Cn1c(SCC(=O)Nc2ccc3nc(SCC(=O)c4ccc(Cl)cc4)sc3c2)nnc1-c1ccc(N)cc1 | < 10% | –
Cc1cc(C)c(NS(=O)(=O)c2ccc(NC(=O)CCCCC(=O)Nc3ccc(S(=O)(=O)Nc4c(C)cc(C)cc4C)cc3)cc2)c(C)c1 | 21.5% | –
O=C(CCC(=O)Nc1ccc(S(=O)(=O)Nc2ncccn2)cc1)Nc1ccc(S(=O)(=O)Nc2ncccn2)cc1 | < 10% | –
